Three molecules from ChEMBL document CHEMBL2150885, “Dual anticoagulant/antiplatelet persulfated small molecules” (Eur J Med Chem, 2011) can be followed below.

The test system of data set [1] is Platelet. Put plainly: Antiplatelet activity against thrombin receptor-activating peptide-6-induced platelet aggregation in human blood at 6.25 x 10^-4 M measured for 6 mins by multiplate electrical impedance aggregometry. The format is functional, cell-based. The procedure, abridged:
(§1)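 Hirudin-anticoagulated (final […]) healthy-donor whole blood, used within 0.5–1 h. Compound in saline to final 6.25 × 10⁻⁴ M; saline control, acetylsalicylic acid 6.25 × 10⁻⁴ M reference. Blood mixed with saline at 37 °C for 180 s, then agonist at final TRAP-6 […], arachidonic acid 0.5 mM or ADP […]. Impedance recorded 6 min; AUC from mean of two curves, accepted if within 20%.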

Data set [2] has as its system Blood. Nature of the data set: Anticoagulant activity in human whole blood assessed as clotting formation time at 3.12 x 10'4 M by InTEM-TEG assay. Type of data set: functional. The procedure, abridged:
(§2)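 Citrated whole blood (citrate:blood 1:9) from healthy donors. Compound in saline diluted 1:16 into blood to final 3.12 × 10⁻⁴ or 6.25 × 10⁻⁴ M; saline control. Thromboelastography with intrinsic activator (InTEM); R clotting time and K clot formation time in s. Mean of three independent experiments in duplicate.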

Data set [3] relates to Blood. Nature of the data set: Anticoagulant activity in human whole blood assessed as clotting time at 3.12 x 10'4 M by thromboelastography assay. Type of data set: functional. In outline:
as §2

In data set [4] the test system is Plasma. Nature of the data set: Anticoagulant activity in human plasma assessed as concentration required to double prothrombin time. Type of data set: functional. In outline:
(§3)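 Pooled citrated human plasma; compounds in water (10% DMSO for some), final 5 × 10⁻³ to 0.05 × 10⁻³ M; heparin 0.1–10 UI/mL as reference. APTT, PT and TT measured on a coagulometer with commercial kits, clotting time in s. Duplicates repeated on three days (n = 6). Concentration doubling clotting time obtained by linear regression of each concentration-response curve.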

Data set [5] concerns the target Coagulation factor X (Homo sapiens) (UniProt P00742). Put plainly: Inhibition of human factor 10a using CH3SO2-D-Leu-Gly-Arg-pNA, AcOH as substrate at 1 x 10^-3 M by chromogenic substrate hydrolysis assay. The procedure, abridged:
(§4)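 Chromogenic hydrolysis in 50 mM Tris/HCl pH 8.3, 227 mM NaCl, 0.1% BSA, with and without bovine antithrombin III (1 U/mL final). Human factor Xa 0.5 U/mL with CBS 31.39 […], or human thrombin 0.06 U/mL with Chromozym TH […]. Absorbance at 405 nm, enzyme-free blank subtracted; initial slope vs water control gives % inhibition. Compounds at 1 × 10⁻³ M; n = 6.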

In data set [6] the test system is Platelet. Put plainly: Antiplatelet activity against adenosine diphosphate-induced platelet aggregation in human blood at 6.25 x 10^-4 M measured for 6 mins by multiplate electrical impedance aggregometry. The format is functional, cell-based. In outline:
as §1

For data set [7], the system named is NCI-H460. Nature of the data set: Cytotoxicity against human NCI-H460 cells at 1.5 x 10^-4 after 48 hrs. The following applies: nci-h460, 48 h. The format is cell-based.
Data set [8] deals with Antithrombin-III (Bos taurus) (UniProt P41361). Nature of the data set: Inhibition of bovine antithrombin-3 at 1 x 10^-3 M.
Data set [9] is described as follows: Cytotoxicity against human A375-C5 cells at 1.5 x 10^-4 after 48 hrs. Type of data set: cell-based. As to conditions: a375-c5, 48 h.
Data set [10] has as its system Plasma. Nature of the data set: Anticoagulant activity in human plasma assessed as effect on prothrombin level by PT clotting time with factor II deficient plasma at 1 x 10^-3 M.
The subject of data set [11] is Plasma. Put plainly: Anticoagulant activity in human plasma assessed as concentration required to double activated partial thromboplastin time. Type of data set: functional. In outline: as §3
Data set [12] has as its system Plasma. Put plainly: Anticoagulant activity in human plasma assessed as effect on APC level using CBS 42.46 as synthetic substrate. Type of data set: functional, cell-free. The procedure, abridged:
(§5)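 Compound in saline added to citrated human plasma. Protein C activated by a snake venom-derived activator; enzyme formed quantified by amidolytic activity on chromogenic substrate CBS 42.46. Calibration curve linear 3–150%; normal and pathological control plasmas verify accuracy. Compounds at 1 × 10⁻³ M.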

A short description of data set [13]: Antiplatelet activity against collagen-epinephrine-activated platelet in human blood assessed as closure time at 6.25 x 10^-4 M. Type of data set: functional. The procedure, abridged:
(§6)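 Healthy-donor whole blood collected into hirudin (final […]), analysed within 0.5–1 h. Closure time measured in a PFA-100 under high shear through an aperture, platelets activated by a collagen-coated membrane with ADP or epinephrine.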

A short description of data set [14]: Metabolic stability of the compound in human plasma assessed as compound remaining after 3 hrs by IP-RP-HPLC analysis. The format is ADME, cell-free. The following applies: read-out: Stability. In outline:
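Compound at 25 mM final in human plasma diluted 1:1 with PBS pH 7.4, shaken at 37 °C; sampled at 0 and 180 min, three independent samples. TBA buffer (pH 8) added for ion-pairing, quenched with 4× cold acetonitrile, centrifuged, filtered, dried, redissolved in mobile phase. Quantified by ion-pairing RP-HPLC on C-18, phosphate/TBA buffer:acetonitrile 55:45, 1.0 mL/min.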

For data set [15], the system named is MCF7. Put plainly: Cytotoxicity against human ER-positive MCF7 cells at 1.5 x 10^-4 after 48 hrs. Type of data set: cell-based. The following applies: mcf7, 48 h.
Data set [16] deals with Plasma. Put plainly: Anticoagulant activity in human plasma assessed as effect on APC level using CBS 42.46 as synthetic substrate at 1 x 10^-3 M. The format is functional. The procedure, abridged:
as §5

The nature of data set [17]: Antiplatelet activity against collagen-ADP-activated platelet in human blood assessed as closure time at 6.25 x 10^-4 M. Type of data set: functional. In outline: as §6
For data set [18], the system named is Plasma. Put plainly: Anticoagulant activity in human plasma assessed as concentration required to double thrombin time. The format is functional. The procedure, abridged:
as §3

Data set [19] has as its system Platelet. Put plainly: Antiplatelet activity against arachidonic acid-induced platelet aggregation in human blood at 6.25 x 10^-4 M measured for 6 mins by multiplate electrical impedance aggregometry. The format is functional, cell-based. In outline:
as §1

Data set [20] concerns the target Prothrombin (Homo sapiens) (UniProt P00734). Nature of the data set: Inhibition of human thrombin using Tosyl-Gly-Pro-Arg-p-nitroaniline as substrate at 1 x 10^-3 M by chromogenic substrate hydrolysis assay. In outline:
as §4

For data set [21], the system named is Plasma. Nature of the data set: Anticoagulant activity in human plasma assessed as effect on prothrombin level by PT clotting time with factor II deficient plasma.
For data set [22], the species on record is Mus musculus. Put plainly: Acute hepatic toxicity in CD1 mouse. Type of data set: organism-based. As to conditions: in vivo.

Calls of active or inactive are those of the source. No cut-off for these calls is given here.

Sequence of Coagulation factor X (Homo sapiens) (P00742 41-179 limits assumed): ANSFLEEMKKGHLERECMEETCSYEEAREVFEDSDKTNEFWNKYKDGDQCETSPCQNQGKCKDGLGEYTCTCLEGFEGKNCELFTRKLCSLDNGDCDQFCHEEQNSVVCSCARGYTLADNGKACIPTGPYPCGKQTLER
Sequence of Coagulation factor X (Homo sapiens) (P00742 235-488 limits assumed): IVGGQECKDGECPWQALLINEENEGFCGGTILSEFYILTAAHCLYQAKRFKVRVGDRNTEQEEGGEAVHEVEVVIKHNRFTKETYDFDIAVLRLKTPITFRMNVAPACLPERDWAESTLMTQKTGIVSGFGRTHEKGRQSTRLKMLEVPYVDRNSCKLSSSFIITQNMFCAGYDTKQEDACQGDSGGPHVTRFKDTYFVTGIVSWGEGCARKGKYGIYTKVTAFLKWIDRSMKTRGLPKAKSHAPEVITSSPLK
Sequence of Antithrombin-III (Bos taurus) (P41361 whole entry): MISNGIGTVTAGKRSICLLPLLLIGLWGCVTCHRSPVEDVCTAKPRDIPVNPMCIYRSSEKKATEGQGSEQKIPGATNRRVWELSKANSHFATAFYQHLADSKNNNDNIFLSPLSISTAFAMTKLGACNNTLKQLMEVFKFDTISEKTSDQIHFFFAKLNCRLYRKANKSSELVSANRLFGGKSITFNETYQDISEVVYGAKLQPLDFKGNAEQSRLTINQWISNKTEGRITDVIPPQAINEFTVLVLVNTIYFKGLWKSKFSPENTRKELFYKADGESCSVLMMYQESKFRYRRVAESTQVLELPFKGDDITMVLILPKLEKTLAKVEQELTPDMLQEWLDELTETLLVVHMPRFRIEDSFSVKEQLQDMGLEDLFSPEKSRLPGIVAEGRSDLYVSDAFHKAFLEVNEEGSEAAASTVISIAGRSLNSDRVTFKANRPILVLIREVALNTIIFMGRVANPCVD

As for `O=S(=O)([O-])OC[C@H]1O[C@@H](Oc2cc(/C=C/c3ccc(OS(=O)(=O)[O-])cc3)cc(OS(=O)(=O)[O-])c2)[C@H](OS(=O)(=O)[O-])[C@@H](OS(=O)(=O)[O-])[C@@H]1OS(=O)(=O)[O-].[Na+].[Na+].[Na+].[Na+].[Na+].[Na+]`, the results for the AUC in [1], in data set [6] and in [19] were 1020 AU.min, 173 AU.min and 400 AU.min, respectively. In addition, the Time in data set [2] worked out at 136 s; in data set [3] it was 447 s; in data set [13], 273 s; in data set [17] it was 212 s. Further, the 2PT in data set [4] came out at 1.77 mM. Besides, the Activity entry was “Dose-dependent effect” in data set [4]; “Non-toxic” in data set [7]; “Non-toxic” in [9]; 12% in data set [10]; “Dose-dependent effect” in data set [11]; “Dose-dependent effect” in data set [12]. The Activity result is “Non-toxic” in [15]; 50.5% in [16]; “Dose-dependent effect” in data set [18]; 1.95 mM in [18] (record 2); “Dose-dependent effect” in data set [21]. Further, the inhibition result in data set [5], in data set [8] and in data set [20] was “inactive” in each case. Further, in [11], the 2aPTT was 0.146 mM. The remaining at 3 h in data set [14] worked out at 95%.

For the molecule `COc1ccc(-c2cc(=O)c3c(O)cc(O[C@@H]4O[C@H](CO[C@@H]5O[C@@H](C)[C@H](OS(=O)(=O)[O-])[C@@H](OS(=O)(=O)[O-])[C@H]5OS(=O)(=O)[O-])[C@@H](OS(=O)(=O)[O-])[C@H](OS(=O)(=O)[O-])[C@H]4OS(=O)(=O)[O-])cc3o2)cc1O.[Na+].[Na+].[Na+].[Na+].[Na+].[Na+]` [HEXASULFATED DIOSMIN], the AUC in data set [1] came to 1090 AU.min; in data set [6] it was 200 AU.min; in [19], 340 AU.min. Moreover, the Activity result is on record as “Non-toxic” in data set [7]; “Non-toxic” in [9]; 54% in [10]; “Non-toxic” in [15]; 87% in [16]; “Non-toxic” in [22]. Besides, the 2aPTT in data set [11] is reported as 4.35 ×10⁻⁴ M.

For the molecule `C[C@@H]1O[C@@H](OC[C@H]2O[C@@H](Oc3c(-c4ccc(OS(=O)(=O)[O-])c(OS(=O)(=O)[O-])c4)oc4cc(OS(=O)(=O)[O-])cc(OS(=O)(=O)[O-])c4c3=O)[C@H](OS(=O)(=O)[O-])[C@@H](OS(=O)(=O)[O-])[C@@H]2OS(=O)(=O)[O-])[C@H](OS(=O)(=O)[O-])[C@H](OS(=O)(=O)[O-])[C@H]1OS(=O)(=O)[O-].[Na+].[Na+].[Na+].[Na+].[Na+].[Na+].[Na+].[Na+].[Na+].[Na+]`, the AUC in data set [1] was determined as 950 AU.min; in data set [6], 230 AU.min; in data set [19] it was 215 AU.min. Besides, the Activity entry was “Non-toxic” in [7]; “Non-toxic” in [9]; 9% in data set [10]; “Dose-dependent effect” in [12]; “Non-toxic” in data set [15]; 28.5% in data set [16]. In addition, the values for the Activity entry in data set [22] and in data set [21] were “Non-toxic” and “Dose-dependent effect”, respectively.
